A selection: hits, their analogues and other compounds. The true share with any hit is near 9.6%.
bCat nuc transl: alters nuclear translocation of beta-catenin in HeLa cells; immunofluorescence imaging; nuclear translocation activity, % at 5 µM; 0.3% of 190,000 active; AID 1665;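 active = nuclear translocation activity above 50% at 5 µM, with a well cell count of 50 or more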;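 note: per-cell ratio of nuclear to cytoplasmic median beta-catenin stain intensity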
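Test system: human HeLa cell line; Doses: 5 µM primary, 0.02–20 µM confirmation; Incubation: 24 h compound exposure, 37°C; Detection: beta-catenin immunofluorescence imaging with DAPI; Read-out: beta-catenin nuclear/cytoplasmic ratio, % activation.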
BaF3 tox: reduces parental Ba/F3 cell viability, JAK2V617F counter-screen. inhibition, % at 5.6 µM. 1.1% of 220,000 active. CellTiter-Glo ATP luminescence;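 active = inhibition above a per-campaign cutoff, the mean inhibition of all tested compounds plus 3 SD, cut at about 27% in these data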
Ba/F3 V617F tox: lowers viability of Ba/F3 cells expressing EpoR and JAK2V617F. ATP luminescence. inhibition, % at 5.6 µM. 1.1% of 220,000 active;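 active = inhibition above the campaign mean plus 3 SD over all tested compounds, cut at about 24% in these data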;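 note: cytokine-independent growth of Ba/F3 cells driven by EpoR plus mutant JAK2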
Lmaj promast: inhibitors of Leishmania major promastigote growth | Leishmania major promastigotes, resazurin fluorescence viability | inhibition, % at 10 µM | 9% of 200,000 active | AID 1063; in the data active = inhibition above about 50%;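 note: promastigotes grown with compound for 44 hours at 28 °C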
MT stabilizer: microtubule stabilizers in HeLa cells; % tubulin-high responders, % at 10 µM; 0.83% of 200,000 active; HeLa tubulin immunostaining HCS, 24 h; share of cells brighter than vehicle mean+2SD;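 active = plate Z-score above 3 for both tubulin-high and condensed-nucleus cell shares, with cell loss under 80%, at 10 µM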;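 note: anti alpha tubulin signal scored within the nucleus-defined area of each cell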
APP 5UTR inh: APP translation inhibition; SH-SY5Y APP 5'UTR-luciferase reporter, luminescence; inhibition, % at 2 µM; 0.82% of 190,000 active;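 active = inhibition above a set limit, derived from the sample mean plus 3 SD, cut at about 45% in these data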
Of the large screens only hits and unclear results are named; the others gave an inactive call.

CCOc1c(Br)cc(CNc2ccc3c(c2)OCCO3)cc1OC	bCat nuc transl 132, BaF3 tox 77, Ba/F3 V617F tox 80, APP 5UTR inh 94
Cc1ccnc2nc(C(=O)N3CCN(S(=O)(=O)c4ccccc4)CC3)nn12	none
Cc1nn2cc(-c3ccc(Cl)cc3)cnc2c1Cl	none
COCCN1CC(=O)N(c2cccc(C)c2C)C(c2ccc(Cl)cc2)C1=O (centres undefined)	none
Cc1ccc(Cl)c(OCCCN(C)Cc2ccccc2)c1	none (no result: Lmaj promast, MT stabilizer)
O=C(c1ccccc1-n1cccn1)N1CCc2c([nH]c3ccccc23)C1c1ccccn1 (centres undefined)	none
COc1ccc(NC(=S)NCCc2c(C)[nH]c3ccc(OC)cc23)cc1	Lmaj promast 62
COc1ccc(C(c2nnnn2C2CCCCC2)N2CCN(C)CC2)c(OC)c1 (centres undefined)	none
COc1ccc(C2(CNC(=O)c3cccc([N+](=O)[O-])c3)CCCCC2)cc1OC	none
COc1ccccc1CNC(=O)CCc1c(C)nc2cc(-c3ccccc3OC)nn2c1C	none (no result: Lmaj promast, MT stabilizer, APP 5UTR inh)
CCOC(=O)N1CCOCCOCCN(C(=O)OCC)CCOCC1	none
COc1ccc(N2CCN(C(c3ccc4ncccc4c3)c3nnnn3C(C)C)CC2)cc1 (centres undefined)	none (no result: Lmaj promast, MT stabilizer, APP 5UTR inh)
CCOC(=O)c1c(NC(=O)COc2ccccc2)sc2c1CC(C)(C)NC2(C)C	none
COc1ccc(-c2[nH]c(-c3ccc(C(=O)O)cc3)nc2-c2ccccc2)cc1	none
N=c1n(CC(=O)c2ccc([N+](=O)[O-])cc2)c2ccccc2n1Cc1ccc(Cl)cc1	Lmaj promast 100.0
Cc1cc(C)c(OCCCCNCc2ccccc2)c(Cl)c1	Lmaj promast 97
O=C(NCC1CCC(C(=O)O)CC1)c1cccnc1 (centres undefined)	none
CN(C)/C=C/c1c([N+](=O)[O-])c2ccc(O)cc2n1-c1ccccc1	none (no result: Lmaj promast, MT stabilizer, APP 5UTR inh)
N=C1C(c2nc3ccccc3s2)=C(O)CN1c1ccccc1	MT stabilizer 28
COc1ccc(S(=O)(=O)N(n2c(C)nnc2-n2nc(C)cc2C)S(=O)(=O)c2ccc(OC)cc2)cc1	none
Cc1cc(C)n(-c2nc(SCCN(C)C)c3c4c(sc3n2)CCCC4)n1	Lmaj promast 100
Cc1cc(C)n(Cc2ccc(NC(=O)c3ccc(COc4ccccc4Br)cc3)cc2)n1	Lmaj promast 56 (no result: bCat nuc transl)
O=C(COc1ccccc1Cl)N1CCN(c2ccc(F)cc2)CC1	BaF3 tox 93 (no result: bCat nuc transl)
CCOC(=O)C1=C(N)Oc2c(c(=O)[nH]c3ccccc23)C1c1ccccc1 (centres undefined)	none
CCCc1cc(-c2nc(-c3ccc(Br)cc3)cs2)ccn1	Lmaj promast 60
NC(=O)CSc1nnc(-c2ccccn2)n1Cc1ccco1	none (no result: Lmaj promast, MT stabilizer, APP 5UTR inh)
Cc1cc(C)nc(NC(=O)c2ccc(COc3ccccc3Cl)cc2)c1	BaF3 tox 71, Ba/F3 V617F tox 62
COc1cccc(/C=N/NC(=O)c2c(-c3ccccc3)noc2C)c1O	Lmaj promast 95 (no result: bCat nuc transl)
C/C(=N\NC(=O)CN(c1ccc(Oc2ccccc2)cc1)S(C)(=O)=O)C(C)(C)C	none
Cc1ccc(C)c(CN2C(=O)C3(OCCCO3)c3ccccc32)c1	Lmaj promast 58
Cc1cc(C)cc(C(=O)N2CC(=O)Nc3ccccc32)c1	bCat nuc transl 154, BaF3 tox 82, Ba/F3 V617F tox 78, MT stabilizer 28, APP 5UTR inh 92
COc1ccc(/C(C)=N/N=C2/NC(=O)CC(C(=O)O)S2)cc1 (centres undefined)	none
COc1cc(C(=O)O/N=C(\N)c2ccccn2)cc(OC)c1OC	none (no result: Lmaj promast, MT stabilizer, APP 5UTR inh)
Cc1ccc(C(=O)N[C@@H](C)CN2C3=NC[C@H](C(C)C)N3C[C@H]2Cc2ccc(O)cc2)cc1Br	none
O=C1C(CSCc2ccccc2)NC(=S)N1c1ccccc1 (centres undefined)	none (no result: Lmaj promast, MT stabilizer, APP 5UTR inh)
Cc1ccc(C(C)(C)C)c(OCCCn2ccnc2)c1	none
COc1ccccc1CN1C2CCCC1CC(NC(=O)/C=C/c1ccccc1)C2 (centres undefined)	none
COC(=O)c1cc2c(ccn2-c2ccc(F)cc2)n1Cc1ccc(C#N)cc1	none
CN(C)S(=O)(=O)N1CCN(CC(O)COc2ccc(C(=O)c3ccccc3)cc2)CC1 (centres undefined)	Lmaj promast 93
O=C(c1cccs1)[C@@H]1[C@@H]2C(=O)N(Cc3ccc4c(c3)OCO4)C(=O)[C@@H]2C2c3ccccc3C=CN21 (some centres undefined)	Lmaj promast 88
O=C(Cn1sc2ccccc2c1=O)NC12CC3CC(CC(C3)C1)C2	Lmaj promast 100.4 (no result: APP 5UTR inh)
COc1ccc(/C=N/n2cc(-c3ccc(OC)cc3)nc2N)cc1	Lmaj promast 93.2
CC(=O)c1cccc(NC(=O)C(=O)c2cn(CC(=O)N3CCCCC3)c3ccccc23)c1	none
N#CC1=C(SCc2ccccc2)NC(=O)CC1c1cccc(O)c1 (centres undefined)	Lmaj promast 62
CCOC(=O)Oc1ccc(C(=O)OCCCN(C)C)cc1OC	none
CCOc1ccc(N2C(=O)CC(NCCNc3ccc(C(=O)c4cccs4)cc3)C2=O)cc1 (centres undefined)	none
CCN(CC)CCN1C2=C(C(=O)CC(C)(C)C2)C(c2cccc(F)c2)C2=C1CC(C)(C)CC2=O	none
c1ccc(-c2nc3c(ccc4ccccc43)[nH]2)nc1	Lmaj promast 100 (no result: bCat nuc transl)
O=S(=O)(c1cccs1)N1CCN(CC(O)COc2cccc(Br)c2)CC1 (centres undefined)	Lmaj promast 98
O=C(Nc1cnn(C23CC4CC(CC(C4)C2)C3)c1)c1cnn2c(C(F)(F)F)cc(-c3ccco3)nc12	Lmaj promast 82
Cc1cc(N/N=C/c2c(O)ccc3ccccc23)nc(-c2ccccc2O)n1	Lmaj promast 97, APP 5UTR inh 58
CC(C)(C)C(=O)/C=C/Nc1ccccc1O	Lmaj promast 98
Cc1ccc(-n2c(C)cc(C(=O)CN3CCCCC3)c2C)cc1	Lmaj promast 86.0 (no result: bCat nuc transl)
O=C(O)CC(NC(=O)c1ccccc1NC(=O)c1ccccc1)C(=O)O (centres undefined)	none
CC(=O)n1nc(-c2ccccc2)nc1NCc1cccs1	none
COc1ccc(S(=O)(=O)N(C(=O)c2ccncc2)c2ccc3oc4c(c3c2)CCCC4)cc1	MT stabilizer 22
CCCCC(O)CN1CCC(c2ccccc2)CC1 (centres undefined)	Lmaj promast 93
COCCn1c(-c2ccc(OC)cc2)nc2oc3cc(OC)ccc3c(=O)c2c1=O	Lmaj promast 55 (no result: bCat nuc transl)
N#C/C(=C\c1ccncc1)c1nc2ccccc2[nH]1	Lmaj promast 59
O=c1c(Cl)c(N/N=C/c2ccc(Br)cc2)cnn1-c1ccccc1	none
COc1ccc(Oc2ccc(NC(=O)c3ccccc3C)cc2)cc1	none
CCCCC(c1nnnn1Cc1ccco1)N1CCN(c2nc3ccccc3s2)CC1 (centres undefined)	Lmaj promast 97
c1ccc(-c2cn(-c3ccccc3)c3[n+]2CCS3)cc1	BaF3 tox 63, Ba/F3 V617F tox 69
N#CC(c1ccccc1)C1CCN(Cc2ccccc2)CC1 (centres undefined)	Lmaj promast 88
Cc1ccc2c(c1)c1c(n2C)C(C(N)=O)CCC1 (centres undefined)	none
OC(COC(c1ccccc1)c1ccccc1)CN1CCCCC1 (centres undefined)	Lmaj promast 99
C=CCNCCOc1c(C)cc(C)cc1Cl	none
CCC(C)(C)NC(=O)C(c1ccccc1)N(C(=O)c1csnn1)C1CC1 (centres undefined)	none

From PubChem BioAssay
